These results are taken from ChEMBL document CHEMBL3132745, “Synthesis and Antimicrobial Activities of His(2-aryl)-Arg and Trp-His(2-aryl) Classes of Dipeptidomimetics” (Medchemcomm, 2014).

The test system of one data set is KB. The data set is described as follows: Cytotoxicity against human KB cells assessed as cell viability after 48 hrs by neutral red uptake assay. In kind it is cell-based. The method in brief:
(§1)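 Neutral red uptake assay on human cancer lines (SK-MEL, KB, BT-549, SK-OV-3) and noncancerous mammalian cells (VERO, LLC-PK1). Highest tested concentration was 10 µg/mL.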

The test system of another data set is Cryptococcus neoformans. Nature of the data set: Antifungal activity against Cryptococcus neoformans ATCC 90113 assessed as growth inhibition after 70-74 hrs by CLSI method. It is filed as functional, organism-based.
Another data set relates to BT-549. Nature of the data set: Cytotoxicity against human BT549 cells assessed as cell viability after 48 hrs by neutral red uptake assay. In kind it is cell-based. To be noted: bt-549, 48 h. The method in brief: as §1
The next data set concerns Aspergillus fumigatus. The data set is described as follows: Antifungal activity against Aspergillus fumigatus assessed as growth inhibition. It is filed as functional, organism-based.
The subject of another data set is SK-OV-3. Nature of the data set: Cytotoxicity against human SKOV3 cells assessed as cell viability after 48 hrs by neutral red uptake assay. In kind it is cell-based. The conditions noted are these: sk-ov-3, 48 h. The method in brief:
as §1

For the next data set, the system named is Pichia kudriavzevii. The data set is described as follows: Antifungal activity against Candida krusei assessed as growth inhibition. In kind it is functional, organism-based.
The test system of another data set is LLC-PK1. The data set is described as follows: Cytotoxicity against pig LLC-PK1 cells assessed as cell viability after 48 hrs by neutral red uptake assay. In kind it is cell-based, Sus scrofa. The conditions noted are these: llc-pk1, 48 h. An outline of the steps: as §1
The subject of another data set is Candida albicans. The data set is described as follows: Antifungal activity against Candida albicans assessed as growth inhibition. In kind it is functional, organism-based.
The subject of another data set is Nakaseomyces glabratus. The data set is described as follows: Antifungal activity against Candida glabrata assessed as growth inhibition. In kind it is functional, organism-based.
The next data set concerns Vero. Nature of the data set: Cytotoxicity against african green monkey Vero cells assessed as cell viability after 48 hrs by neutral red uptake assay. In kind it is cell-based. The conditions noted are these: chlorocebus sabaeus. The method in brief: as §1
A further data set relates to Escherichia coli. Nature of the data set: Antibacterial activity against Escherichia coli ATCC 35218 assessed as growth inhibition after 16-20 hrs by CLSI method. In kind it is functional, organism-based.
A further data set deals with SK-MEL. Nature of the data set: Cytotoxicity against human SK-MEL cells assessed as cell viability after 48 hrs by neutral red uptake assay. It is filed as cell-based. The method in brief: as §1
[1] abbreviates: Cryptococcus neoformans, ATCC 90113, read-out: IC50.

SMILES strings stand for the structures. Values after ≈ are worked out from the molar mass of the structure shown. Active and inactive are the calls of the source. The rule behind the calls is not given here. Residues, ends and D or L forms follow the SMILES beside them. *: point of attachment. Boc = CC(C)(C)OC(=O)*; NHBn = c1ccc(CN*)cc1 Some results are limits rather than exact numbers.

Turning to `COc1ccc(-c2nc(C[C@H](NC(=O)[C@H](Cc3c[nH]c4ccccc34)NC(=O)OC(C)(C)C)C(=O)NCc3ccccc3)c[nH]2)cc1`, the Activity in the data set on KB, in the data set with BT-549, in the data set with SK-OV-3, with LLC-PK1, with Vero and in the data set with SK-MEL was over 10 µg/mL throughout. For the same compound, the IC50 result in the data set on Cryptococcus neoformans was “Not Active”. For the same compound, in the data set with Cryptococcus neoformans, the MFC result was “inactive”. For the same compound, the MIC result in the data set on Cryptococcus neoformans was “inactive”. For the same compound, the “growth inhibition (GI)” value with Aspergillus fumigatus, in the data set with Pichia kudriavzevii, in the data set with Candida albicans, in the data set with Nakaseomyces glabratus and in the data set with Escherichia coli was “inactive” in each case.
On to `COc1ccc(-c2nc(C[C@H](NC(=O)[C@@H](N)Cc3c[nH]c4ccccc34)C(=O)NCc3ccccc3)c[nH]2)cc1`, for which the Activity in the data set with KB, in the data set on BT-549, in the data set on SK-OV-3, in the data set on LLC-PK1, with Vero and in the data set with SK-MEL was over 10 µg/mL throughout. Further, the MFC entry in the data set with Cryptococcus neoformans is “inactive”. In the data set on Cryptococcus neoformans (Cryptococcus neoformans, ATCC 90113), the MIC was 10 µg/mL (≈ 18.6 µM). The IC50 with Cryptococcus neoformans (setting [1]) was 10.8 µg/mL (≈ 20.2 µM). Further, the “growth inhibition (GI)” value in the data set with Aspergillus fumigatus, in the data set on Pichia kudriavzevii, in the data set with Candida albicans, with Nakaseomyces glabratus and in the data set on Escherichia coli was “inactive” each time.
Consider `COc1ccc(-c2nc(C[C@H](N)C(=O)N[C@@H](CCCNC(=N)N)C(=O)NCc3ccccc3)c[nH]2)cc1`, for which the Activity in the data set with KB, in the data set on BT-549, in the data set on SK-OV-3, in the data set on LLC-PK1, in the data set with Vero and with SK-MEL was over 10 µg/mL in each case. For the same compound, in the data set on Cryptococcus neoformans, the IC50 entry is listed as “Not Active”. Moreover, the MFC result with Cryptococcus neoformans was “inactive”. Moreover, the MIC result in the data set on Cryptococcus neoformans was “inactive”. In addition, the “growth inhibition (GI)” value in the data set on Aspergillus fumigatus, in the data set with Pichia kudriavzevii, with Candida albicans, in the data set on Nakaseomyces glabratus and with Escherichia coli was “inactive” each time.
Turning to `COC(=O)[C@H](Cc1c[nH]cn1)NC(=O)[C@H](Cc1c[nH]c2ccccc12)NC(=O)OC(C)(C)C` (Boc-Trp-His-OMe), the Activity in the data set on KB, in the data set on BT-549, in the data set with SK-OV-3, in the data set with LLC-PK1, in the data set on Vero and in the data set on SK-MEL was over 10 µg/mL throughout. In addition, in the data set on Cryptococcus neoformans, the IC50 result is “Not Active”. Moreover, the MFC result with Cryptococcus neoformans is “inactive”. The MIC entry in the data set on Cryptococcus neoformans was “inactive”. Besides, the “growth inhibition (GI)” value in the data set on Aspergillus fumigatus, with Pichia kudriavzevii, in the data set on Candida albicans, in the data set on Nakaseomyces glabratus and in the data set with Escherichia coli was “inactive” throughout.
On to `COC(=O)[C@H](CCCNC(=N)N)NC(=O)[C@@H](N)Cc1c[nH]c(-c2ccc(C)cc2)n1`, for which the Activity in the data set with KB, in the data set with BT-549, with SK-OV-3, in the data set with LLC-PK1, in the data set on Vero and in the data set with SK-MEL was over 10 µg/mL each time. Also, in the data set on Cryptococcus neoformans, the IC50 entry is on record as “Not Active”. Also, in the data set on Cryptococcus neoformans, the MFC result was “inactive”. Also, in the data set on Cryptococcus neoformans, the MIC entry was “inactive”. For the same compound, the “growth inhibition (GI)” value in the data set with Aspergillus fumigatus, in the data set on Pichia kudriavzevii, in the data set on Candida albicans, with Nakaseomyces glabratus and in the data set on Escherichia coli was “inactive” in each case.
For `COC(=O)[C@H](Cc1c[nH]c(-c2ccc(OC)cc2)n1)NC(=O)[C@@H](N)Cc1c[nH]c2ccccc12`, the Activity with KB, in the data set on BT-549, with SK-OV-3, with LLC-PK1, in the data set on Vero and with SK-MEL was over 10 µg/mL throughout. The half-maximal inhibitory concentration (IC50) entry with Cryptococcus neoformans was “Not Active”. For the same compound, the MFC result in the data set on Cryptococcus neoformans is “inactive”. In addition, the MIC entry with Cryptococcus neoformans is “inactive”. Further, the “growth inhibition (GI)” value in the data set on Aspergillus fumigatus, in the data set on Pichia kudriavzevii, with Candida albicans, with Nakaseomyces glabratus and with Escherichia coli was “inactive” throughout.
For `COC(=O)[C@H](CCCNC(=N)N)NC(=O)[C@H](Cc1c[nH]c(-c2ccc(OC)cc2)n1)NC(=O)OC(C)(C)C`, the Activity in the data set on KB, in the data set with BT-549, in the data set on SK-OV-3, in the data set on LLC-PK1, in the data set with Vero and in the data set on SK-MEL was over 10 µg/mL each time. The IC50 result in the data set on Cryptococcus neoformans is given as “Not Active”. For the same compound, in the data set on Cryptococcus neoformans, the MFC result was “inactive”. Also, the MIC entry in the data set with Cryptococcus neoformans was “inactive”. In addition, the “growth inhibition (GI)” value in the data set on Aspergillus fumigatus, in the data set on Pichia kudriavzevii, with Candida albicans, with Nakaseomyces glabratus and with Escherichia coli was “inactive” throughout.
Regarding `CC(C)(C)OC(=O)N[C@@H](Cc1c[nH]c2ccccc12)C(=O)N[C@@H](Cc1c[nH]cn1)C(=O)NCc1ccccc1` (Boc-Trp-His-NHBn), the Activity in the data set on KB, with BT-549, with SK-OV-3, with LLC-PK1, with Vero and in the data set on SK-MEL was over 10 µg/mL each time. The 50% inhibitory concentration (IC50) result in the data set with Cryptococcus neoformans is “Not Active”. Also, the MFC result in the data set with Cryptococcus neoformans is “inactive”. Besides, the MIC result with Cryptococcus neoformans was “inactive”. In addition, the “growth inhibition (GI)” value with Aspergillus fumigatus, in the data set on Pichia kudriavzevii, in the data set on Candida albicans, in the data set with Nakaseomyces glabratus and with Escherichia coli was “inactive” each time.
Take `COC(=O)[C@H](CCCNC(=N)N)NC(=O)[C@@H](N)Cc1c[nH]cn1` (H-His-Arg-OMe): the Activity in the data set on KB, with BT-549, in the data set with SK-OV-3, in the data set with LLC-PK1, in the data set with Vero and with SK-MEL was over 10 µg/mL each time. The IC50 result in the data set on Cryptococcus neoformans was “Not Active”. Besides, the MFC result in the data set with Cryptococcus neoformans is “inactive”. The MIC entry in the data set on Cryptococcus neoformans was “inactive”. For the same compound, the “growth inhibition (GI)” value in the data set with Aspergillus fumigatus, in the data set with Pichia kudriavzevii, in the data set on Candida albicans, with Nakaseomyces glabratus and in the data set on Escherichia coli was “inactive” each time.
As to `COC(=O)[C@H](CCCNC(=N)N)NC(=O)[C@H](Cc1c[nH]c(-c2ccc(C)cc2)n1)NC(=O)OC(C)(C)C`, the Activity with KB, in the data set on BT-549, in the data set on SK-OV-3, with LLC-PK1, with Vero and in the data set with SK-MEL was over 10 µg/mL in each case. In addition, the MFC result in the data set on Cryptococcus neoformans is “inactive”. For the same compound, the MIC entry in the data set with Cryptococcus neoformans was “inactive”. Further, in the data set with Cryptococcus neoformans (setting [1]), the IC50 amounted to 16.9 µg/mL (≈ 32.9 µM). Further, the “growth inhibition (GI)” value in the data set on Aspergillus fumigatus, with Pichia kudriavzevii, in the data set with Candida albicans, in the data set with Nakaseomyces glabratus and with Escherichia coli was “inactive” in each case.
Consider `COC(=O)[C@H](Cc1c[nH]cn1)NC(=O)[C@@H](N)Cc1c[nH]c2ccccc12` (H-Trp-His-OMe), for which the Activity in the data set on KB, in the data set with BT-549, with SK-OV-3, in the data set with LLC-PK1, in the data set with Vero and in the data set on SK-MEL was over 10 µg/mL in each case. Also, the IC50 result in the data set on Cryptococcus neoformans is listed as “Not Active”. The MFC entry in the data set on Cryptococcus neoformans is “inactive”. For the same compound, in the data set on Cryptococcus neoformans, the MIC entry is “inactive”. The “growth inhibition (GI)” value in the data set with Aspergillus fumigatus, with Pichia kudriavzevii, in the data set on Candida albicans, in the data set on Nakaseomyces glabratus and with Escherichia coli was “inactive” each time.

What is called IC50 is the concentration needed to halve the response being measured. Usually MIC stands for the lowest concentration that inhibits growth of the organism.
